ChEMBL document CHEMBL1800017, “Resorcylic acid lactones with cytotoxic and NF-κB inhibitory activities and their structure-activity relationships” (J Nat Prod, 2011)
pIC50: −log10 of the molar value. Active and inactive are the calls of the source. No cut-off for these calls is given here.

Assays:
[1] = test system: HT-29; experiment: Cytotoxicity against human HT-29 cells after 72 hrs by MTS assay; type: functional, cell-based; conditions: HT-29, 72 h
Method in brief: (§1)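 Cells were grown in RPMI 1640 with 10% FBS, penicillin and streptomycin. They were plated at 2500 (HT-29) or 5000 (MDA-MB-435) cells/well and preincubated 16 h at 37 °C in 5% CO2. Test substance was added at final 25, 5, 1, 0.2 and 0.04 µg/mL for 72 h. Read-out was MTS. IC50 is the concentration giving 50% reduction in proliferation versus untreated controls.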

[2] = test system: MCF7; experiment: Cytotoxicity against human MCF7 cells after 72 hrs by MTS assay; type: functional, cell-based; conditions: MCF7, 72 h
Method in brief: (§2)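 Continuous 72 h exposure with MTS read-out. IC50 is the concentration reducing cellular proliferation by 50% relative to untreated controls.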

[3] = test system: NCI-H460; experiment: Cytotoxicity against human H460 cells after 72 hrs by MTS assay; type: functional, cell-based; method in brief: as §2
[4] = test system: SF-268; experiment: Cytotoxicity against human SF268 cells after 72 hrs by MTS assay; type: functional, cell-based; method in brief: as §2
[5] = test system: MDA-MB-435; experiment: Cytotoxicity against human MDA-MB-435 cells after 72 hrs by MTS assay; type: functional, cell-based; conditions: MDA-MB-435, 72 h; method in brief: as §1
[6] = test system: Escherichia coli; experiment: Antimicrobial activity against Escherichia coli by agar plate diffusion assay; type: functional
Method in brief: (§3)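 Agar plate diffusion. Overnight cultures of each organism were seeded into molten LB or Middlebrook 7H9 medium with 1% glycerol and 1.5% agar, held at 50 °C, and poured as plates. Samples in 10 µL MeOH were spotted onto the surface and tested up to 500 µg/mL. Positive controls were penicillin G, novobiocin and streptomycin. Plates were incubated overnight at 37 °C.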

[7] = test system: Staphylococcus aureus; experiment: Antimicrobial activity against Staphylococcus aureus by agar plate diffusion assay; type: functional; method in brief: as §3
[8] = test system: Mycolicibacterium smegmatis; experiment: Antimicrobial activity against Mycobacterium smegmatis by agar plate diffusion assay; type: functional; method in brief: as §3
[9] = test system: Bacillus subtilis; experiment: Antimicrobial activity against Bacillus subtilis by agar plate diffusion assay; type: functional; method in brief: as §3
[10] = biological target: Transcription factor p65 (Homo sapiens, UniProt Q04206); experiment: Inhibition of NFkappa p65 isolated from nuclear extract of human HeLa cells by ELISA; type: cell-free
[11] = test system: Escherichia coli; experiment: Antimicrobial activity against Escherichia coli at 100 ug/mL by agar plate diffusion assay; type: functional, organism-based
Method in brief: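 Agar plate diffusion: overnight E. coli culture seeded into molten LB or Middlebrook 7H9 medium with 1% glycerol and 1.5% agar, held at 50 °C, then poured as assay plates. Samples dissolved in 10 µL MeOH were applied to the plate surface, and controls were treated the same way. Plates were incubated overnight at 37 °C.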

[12] = test system: HT-29; experiment: Inhibition of mitochondrial membrane potential in human HT-29 cells using JC1 dye staining by fluorescence plate reader assay; type: functional, cell-based
Method in brief: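 HT-29 cells exposed to a range of test concentrations, then loaded with JC-1 dye and washed to remove unbound stain. Fluorescence read for monomers (ex 485/em 530 nm, apoptotic) and aggregates (ex 560/em 595 nm, healthy). Staurosporine positive control. Triplicate measurements, at least two independent experiments; IC50 reported.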

Chain of Transcription factor p65 (Q04206 whole entry, the tested form may be a part): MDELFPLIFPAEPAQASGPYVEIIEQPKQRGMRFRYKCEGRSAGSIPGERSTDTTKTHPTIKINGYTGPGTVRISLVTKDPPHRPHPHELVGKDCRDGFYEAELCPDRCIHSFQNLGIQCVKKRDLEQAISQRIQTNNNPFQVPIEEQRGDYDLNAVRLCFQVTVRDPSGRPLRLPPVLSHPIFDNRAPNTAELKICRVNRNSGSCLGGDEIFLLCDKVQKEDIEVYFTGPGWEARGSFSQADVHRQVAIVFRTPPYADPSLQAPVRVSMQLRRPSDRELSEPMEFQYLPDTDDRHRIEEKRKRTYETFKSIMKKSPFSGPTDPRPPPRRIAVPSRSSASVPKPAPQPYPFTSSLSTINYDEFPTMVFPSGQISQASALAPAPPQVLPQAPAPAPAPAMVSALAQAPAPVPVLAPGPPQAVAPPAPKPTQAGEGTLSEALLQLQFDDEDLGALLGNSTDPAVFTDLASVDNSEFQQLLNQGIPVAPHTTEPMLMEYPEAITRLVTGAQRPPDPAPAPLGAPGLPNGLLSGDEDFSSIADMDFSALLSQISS

SMILES	pIC50 [1]	pIC50 [2]	pIC50 ([3]; Homo sapiens, NCI-H460, 72 h)	pIC50 ([4]; Homo sapiens, SF-268, 72 h)	pIC50 [5]	MIC [8] [µg/mL]	pIC50 [10]	also measured
C[C@H]1C/C=C\C(=O)[C@@H](O)[C@@H](O)C/C=C/c2cc(O)cc(O)c2C(=O)O1	4.94	4.99	5.39	5.05	4.80	> 500	6.12	MIC [6]: > 500 µg/mL; MIC [7]: > 500 µg/mL; MIC [9]: > 500 µg/mL
COC(=O)[C@H]1[C@@H](O)[C@@]2(O)c3c(OC)cc(O[C@@H]4O[C@@H]([C@H](O)CO)CO[C@H]4OC)cc3O[C@@]2(c2ccc(OC)cc2)[C@@H]1c1ccccc1 [SILVESTROL]	8.40				8.22			
COc1cc(O)c2c(c1)/C=C/C[C@H](O)[C@H](O)C(=O)/C=C/C[C@H](C)OC2=O	5.36	5.31		5.25	5.26	> 500	4.94	MIC [7]: > 500 µg/mL
CC1(C)S[C@@H]2[C@H](NC(=O)Cc3ccccc3)C(=O)N2[C@H]1C(=O)O								inhibition [11]: Active
C[C@H]1CCCC(=O)CCC/C=C/c2cc(O)cc(O)c2C(=O)O1 [ZEARALENONE]		< 4.60	< 4.60	< 4.30				
C[C@H]1CCCC(=O)CCCCCc2cc(O)cc(O)c2C(=O)O1 [ZEARALANONE]		< 4.60	< 4.60	< 4.30				
COc1cc(O)c2c(c1)/C=C/C[C@H](O)[C@H](O)C(=O)CCC[C@H](C)OC2=O	< 4.30	< 4.30	< 4.60	< 4.30	< 4.30	> 500	< 4.30	MIC [6]: > 500 µg/mL; MIC [7]: > 500 µg/mL; MIC [9]: > 500 µg/mL
CN[C@@H]1C[C@H]2O[C@@](C)([C@@H]1OC)n1c3ccccc3c3c4c(c5c6ccccc6n2c5c31)C(=O)NC4 [STAUROSPORINE]								pIC50 [12]: 8.60
C[C@H]1CCC[C@H](O)CCCCCc2cc(O)cc(O)c2C(=O)O1 [ZERANOL]		< 4.30	< 4.30	< 4.30				
COc1cc(O)c2c(c1)/C=C/C[C@H](O)[C@H](O)[C@H](O)/C=C/C[C@H](C)OC2=O	< 4.60	< 4.00	< 4.00	< 4.00	< 4.60	> 500	< 4.30	MIC [7]: > 500 µg/mL; MIC [9]: > 500 µg/mL
C[C@H]1CCC[C@@H](O)CCCCCc2cc(O)cc(O)c2C(=O)O1 (stereo in doubt; 12) [TALERANOL]								pIC50 ([3]; nci-h460): 5.02; pIC50 ([4]; sf-268): < 4.60
C[C@H]1CCC[C@@H](O)CCCCCc2cc(O)cc(O)c2C(=O)O1 (stereo in doubt; 10) [TALERANOL]		< 4.60	4.81	< 4.30				
COc1cc(O)c2c(c1)/C=C/C[C@H](O)[C@H](O)[C@@H](O)/C=C/C[C@H](C)OC2=O [ZEAENOL]	< 4.60	< 4.00	< 4.00	< 4.00	< 4.60	> 500	< 4.30	MIC [6]: > 500 µg/mL
COc1cc(O)c2c(c1)/C=C/C[C@H](O)[C@H](O)C(=O)/C=C\C[C@H](C)OC2=O	5.44	5.42	5.92	5.29	5.48	> 500	6.60	MIC [6]: > 500 µg/mL; MIC [9]: > 500 µg/mL
CC[C@@]1(O)C(=O)OCc2c1cc1n(c2=O)Cc2cc3ccccc3nc2-1 [CAMPTOTHECIN]		7.15	> 8.00	7.40				
COc1cc(O)c2c(c1)[C@H]1O[C@@H]1C[C@H](O)[C@H](O)C(=O)/C=C\C[C@H](C)OC2=O [HYPOTHEMYCIN]		4.79	5.37	4.90				
